According to ChEMBL document CHEMBL2010768, “Optimization of Potent Inhibitors of P. falciparum Dihydroorotate Dehydrogenase for the Treatment of Malaria” (ACS Med Chem Lett, 2011):
The source made the active and inactive calls. The calls are words filed in the database; no cut-off is given here.

Tests used:
[1] = target: T1, Dihydroorotate dehydrogenase (Plasmodium falciparum, UniProt Q54A96); assay: Inhibition of Plasmodium falciparum DHODH after 20 mins by 2,6-dichloroindophenol-reduction based assay
T1 sequence (Q54A96 whole entry): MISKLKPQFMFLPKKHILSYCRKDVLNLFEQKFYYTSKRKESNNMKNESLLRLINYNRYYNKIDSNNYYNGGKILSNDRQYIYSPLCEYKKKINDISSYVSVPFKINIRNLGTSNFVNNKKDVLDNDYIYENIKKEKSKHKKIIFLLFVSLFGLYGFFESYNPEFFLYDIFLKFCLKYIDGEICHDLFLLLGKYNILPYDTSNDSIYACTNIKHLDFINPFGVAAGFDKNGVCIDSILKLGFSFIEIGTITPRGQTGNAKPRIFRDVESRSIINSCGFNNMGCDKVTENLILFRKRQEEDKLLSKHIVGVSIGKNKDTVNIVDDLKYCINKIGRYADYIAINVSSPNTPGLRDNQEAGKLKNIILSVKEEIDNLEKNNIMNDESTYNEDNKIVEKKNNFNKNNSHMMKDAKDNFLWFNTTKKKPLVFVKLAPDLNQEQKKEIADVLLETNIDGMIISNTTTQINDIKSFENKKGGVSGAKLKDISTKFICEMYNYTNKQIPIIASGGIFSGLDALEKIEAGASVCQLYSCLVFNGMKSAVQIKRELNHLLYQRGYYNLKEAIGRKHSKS

Plasmodium falciparum [2] = assay: Antiplasmodial activity against Plasmodium falciparum Dd2 infected in […] after 72 hrs by SYBR green assay; type: functional, organism-based; conditions: Dd2, 72 h
[3] = Clearance in mouse liver microsomes by LC-MS/MS analysis; type: ADME, Microsome
Method in brief: (§1)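 Liver microsome incubation. Predicted clearance is derived from a well-stirred model corrected for microsomal and protein binding.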

Plasmodium berghei = assay: Inhibition of Plasmodium berghei DHODH after 20 mins by 2,6-dichloroindophenol-reduction based assay
Plasmodium vivax = assay: Inhibition of Plasmodium vivax DHODH after 20 mins by 2,6-dichloroindophenol-reduction based assay
Plasmodium falciparum [4] = assay: Antiplasmodial activity against Plasmodium falciparum 3D7 infected in […] after 72 hrs by SYBR green assay; type: functional, organism-based; conditions: 3D7, 72 h
[5] = Clearance in human liver microsomes by LC-MS/MS analysis; type: ADME, Microsome; method in brief: as §1
[6] = target: Dihydroorotate dehydrogenase (quinone), mitochondrial (Homo sapiens, UniProt Q02127); assay: Inhibition of human DHODH after 20 mins by 2,6-dichloroindophenol-reduction based assay
Sequence of Dihydroorotate dehydrogenase (quinone), mitochondrial (Q02127 whole entry): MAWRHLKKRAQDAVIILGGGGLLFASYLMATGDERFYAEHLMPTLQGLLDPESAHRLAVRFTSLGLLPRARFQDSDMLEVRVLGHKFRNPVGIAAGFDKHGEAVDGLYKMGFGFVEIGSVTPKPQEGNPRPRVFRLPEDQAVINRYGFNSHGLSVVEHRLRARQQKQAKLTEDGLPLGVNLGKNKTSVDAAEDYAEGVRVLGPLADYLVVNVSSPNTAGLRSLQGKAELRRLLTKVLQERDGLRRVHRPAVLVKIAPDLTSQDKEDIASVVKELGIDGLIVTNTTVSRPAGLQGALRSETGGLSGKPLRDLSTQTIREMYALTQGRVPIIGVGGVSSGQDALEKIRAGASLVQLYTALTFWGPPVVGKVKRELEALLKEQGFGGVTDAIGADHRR

[7] = Cytotoxicity against human RPTEC after 4 days by alamar blue assay; type: cell-based; conditions: RPTEC cells, read-out: LC50

Row | Structure (SMILES) | IC50 [1] [nM] | IC50 (Plasmodium falciparum [2]) [nM] | CLhep predicted [3] [mL/min/kg] | inhibition (Plasmodium berghei) | inhibition (Plasmodium vivax) | IC50 (Plasmodium falciparum [4]) [nM] | CLhep predicted [5] [mL/min/kg] | IC50 [6] [nM] | CC50 at 96 h [7] [nM]
1 | Cc1cccc2c1nc(C)n2-c1ccc(C(=O)NC2CC2)s1 | 39 | 22 | 66 | Active | Active | 10 | 10 | – | –
2 | Cc1nc2c(Br)cccc2n1-c1ccc(C(=O)NC2CC2)s1 | 21 | 7 | 26 | Active | Active | 4 | 5 | – | –
3 | O=C(NC1CC1)c1ccc(-n2cnc3cc(C(F)(F)F)ccc32)s1 | 19 | 12 | > 72 | Active | Active | 12 | 8 | 17200 | –
4 | Cc1nc2c(Cl)cc(F)cc2n1-c1ccc(C(=O)NC2CC2)s1 | 25 | 13 | 42 | Active | Active | 12 | 5 | > 30000 | –
5 | O=C(NC1CCCC1)c1ccc(-n2cnc3ccccc32)s1 | 2510 | 5500 | – | – | – | 4400 | – | – | –
6 | Cc1nc2cc(Cl)ccc2n1-c1ccc(C(=O)NC2CC2)s1 | 49 | 102 | – | Active | Active | 78 | – | – | –
7 | Cc1cc(F)c2nc(C)n(-c3ccc(C(=O)NC4CC4)s3)c2c1 | 32 | 17 | > 72 | Active | Active | 10 | 12 | – | –
8 | Cc1cccc2nc(C)n(-c3ccc(C(=O)NC4CC4)s3)c12 | 609 | 290 | > 72 | Active | Active | 143 | 6 | – | –
9 | Cc1cc(F)c2c(c1)ncn2-c1ccc(C(=O)NC2CC2)s1 | 95 | 60 | > 72 | Active | Active | 36 | 11 | 7300 | –
10 | CC(C)NC(=O)c1ccc(-n2cnc3ccccc32)s1 | 680 | 810 | – | – | – | 560 | – | – | > 62000
11 | Cc1nc2c(OCC(F)F)cccc2n1-c1ccc(C(=O)NC2CC2)s1 | 28 | 113 | – | Active | Active | 128 | – | – | –
12 | Cc1nc2ccc(F)cc2n1-c1ccc(C(=O)NC2CC2)s1 | 111 | 113 | > 72 | Active | Active | 93 | < 4 | – | –
13 | CNC(=O)c1ccc(-n2cnc3ccccc32)s1 | 1080 | 420 | – | – | – | 280 | – | – | > 62000
14 | O=C(NC1CC1)c1ccc(-n2cnc3c(Cl)cc(F)cc32)s1 | 35 | 18 | > 72 | Active | Active | 8 | 7 | 5600 | –
15 | O=C(NC1CC1)c1ccc(-n2cnc3ccccc32)s1 | 60 | 90 | – | – | – | 80 | – | – | > 62000
16 | Cc1nc2ccccc2n1-c1ccc(C(=O)NC2CC2)s1 | 80 | 110 | – | – | – | 90 | – | – | > 62000
17 | Cc1nc2cc(C(F)(F)F)ccc2n1-c1ccc(C(=O)NC2CC2)s1 | 28 | 28 | > 72 | Active | Active | 20 | 4 | – | –
